Laboratory results taken from BindingDB's records for doi:10.1021/acsmedchemlett.0c00208 (University of Bonn, 2020).

Molecular target: T1, N-arachidonyl glycine receptor (Homo sapiens, UniProt Q14330)
T1 sequence (Q14330 whole entry): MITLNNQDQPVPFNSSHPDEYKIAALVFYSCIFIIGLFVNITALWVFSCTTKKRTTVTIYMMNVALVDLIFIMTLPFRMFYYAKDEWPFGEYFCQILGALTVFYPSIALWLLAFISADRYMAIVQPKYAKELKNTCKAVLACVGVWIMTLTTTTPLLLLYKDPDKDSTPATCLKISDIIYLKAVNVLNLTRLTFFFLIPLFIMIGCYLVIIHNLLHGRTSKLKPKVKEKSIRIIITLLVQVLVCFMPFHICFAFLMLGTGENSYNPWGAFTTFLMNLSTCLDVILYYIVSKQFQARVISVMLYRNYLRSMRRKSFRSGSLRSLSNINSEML
Assay: […] at Prolink1-tagged human GPR18 receptor expressed in CHO cells assessed as […] by measuring 2-(3-(6-(4-chlorophenoxy)hexyloxy)benzylidene)-6,7-dihydro-2H-imidazo[2,1-b][1,3]thiazin-3(5H)-one IC50 at 1 uM after 90 mins by beta-galactosidase based topcount luminescence analysis
How it was run: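 Human GPR18 stably expressed in CHO cells, β-arrestin enzyme complementation. Antagonist concentration-inhibition curves run against a fixed 1 μM agonist stimulus. IC50 and maximal inhibition derived from curves; means of three independent experiments, each in duplicate.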

Cn1c(=O)c2c(nc3n2CCCN3CCc2c[nH]c3ccccc23)n(C)c1=O [9-(2-(1H-indol-3-yl)ethyl)-1,3-dimethyl-6,7,8,9-tetrahydropyrimido[1,2-a]purine-2,4(1H,3H)-dione]
IC50: 944 nM
